Legend:
[1] = Inhibition of beta-hematin formation assessed as Ferriprotoporphyrin IX biomineralisation after 24 hrs; type: functional
Outline: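 Hemin (0.5 mg/ml in DMSO) was mixed with 0.5 M sodium acetate pH 4.4 and compound, then incubated for 24 h at 37 °C. The pellet was washed with DMSO to remove unreacted hemin and dissolved in 0.1 N NaOH, with A405 read. Percent inhibition was taken versus solvent control, and IC50 by curve fitting.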

[2] = Cytotoxicity against MDCK cells assessed as cell viability by colorimetric formazan-based MTS assay; design: species or system Canis lupus familiaris; settings: dog, MDCK cells
Outline: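 Cytotoxicity on MDCK cells; 50% cytotoxic concentration from cell viability measured by colorimetric formazan-based MTS assay.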

[3] = Cytotoxicity against MDCK cells assessed as minimum compound concentration required to causes microscopically detectable alteration of normal cell morphology; type: cell-based, Canis lupus familiaris; settings: dog
Outline: (§1)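 Confluent, non-proliferating cell cultures were exposed to the compounds. The endpoint was the minimum concentration producing a microscopically detectable alteration of normal cell morphology.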

[4] = Cytotoxicity against african green monkey Vero cells assessed as minimum compound concentration required to causes microscopically detectable alteration of normal cell morphology; type: cell-based; settings: chlorocebus sabaeus; outline: as §1
Human respirovirus 3 = assay: Antiviral activity against Parainfluenza-3 virus infected in african green monkey Vero cells assessed as inhibition of virus-induced cytopathogenicity after 4 days; type: functional, organism-based; settings: Human respirovirus 3, Vero, 96 h
Outline: (§2)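 Confluent HEL, Vero or HeLa monolayers were inoculated with 100 CCID50 of virus in the presence of varying concentrations of compound. Cytopathicity was scored when it reached completion in untreated, virus-infected control cultures.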

Sindbis virus = assay: Antiviral activity against Sindbis virus infected in african green monkey Vero cells assessed as inhibition of virus-induced cytopathogenicity after 4 days; type: functional, organism-based; settings: 96 h; outline: as §2
[5] = Cytotoxicity against human HeLa cells assessed as minimum compound concentration required to causes microscopically detectable alteration of normal cell morphology; type: cell-based; outline: as §1
[6] = system: Vesicular stomatitis virus; assay: Antiviral activity against Vesicular stomatitis virus infected in HeLa cells assessed as inhibition of virus-induced cytopathogenicity after 4 days; type: functional, organism-based; settings: 96 h
Outline: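 Confluent HEL or HeLa monolayers infected with 100 CCID50 of virus in the presence of varying compound concentrations.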

Coxsackievirus B4 = assay: Antiviral activity against Coxsackie virus B4 infected in human HeLa cells assessed as inhibition of virus-induced cytopathogenicity after 4 days; type: functional, organism-based; settings: Enterovirus B, 96 h; outline: as §2
[7] = system: Respiratory syncytial virus; assay: Antiviral activity against Respiratory syncytial virus infected in human HeLa cells assessed as inhibition of virus-induced cytopathogenicity after 4 days; type: functional, organism-based; settings: 96 h; outline: as §2
Influenza B virus = assay: Antiviral activity against Influenza B virus infected in MDCK cells assessed as reduction visual scoring of virus-induced cytopathogenicity after 4 days; type: functional, organism-based; settings: 96 h
Outline: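 MDCK monolayers infected with 100 CCID50 of influenza A (H1N1 or H3N2) or influenza B, with varying compound concentrations. Cytopathicity read when untreated infected controls reached complete CPE.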

Influenza A virus [8] = assay: Antiviral activity against Influenza A virus H1N1 infected in MDCK cells assessed as inhibition of virus-induced cytopathogenicity after 4 days by colorimetric formazan-based MTS assay; type: functional, organism-based; settings: 96 h
Influenza A virus [9] = assay: Antiviral activity against Influenza A virus H3N2 infected in MDCK cells assessed as inhibition of virus-induced cytopathogenicity after 4 days by colorimetric formazan-based MTS assay; type: functional, organism-based; settings: 96 h

Structure (SMILES)	IC50 [1] [µM]	CC50 [2] [µM]	MCC [3] [µM]	MCC [4] [µM]	EC50 (Human respirovirus 3) [µM]	EC50 (Sindbis virus) [µM]	MCC [5] [µM]	EC50 [6] [µM]	EC50 (Coxsackievirus B4) [µM]	EC50 [7] [µM]	EC50 (Influenza B virus) [µM]	EC50 (Influenza A virus [8]) [µM]	EC50 (Influenza A virus [9]) [µM]
CCN(CC)CCCC(C)Nc1ccnc2cc(Cl)ccc12 (stereo not drawn) [CHLOROQUINE]	18												
NC(=O)c1ncn([C@@H]2O[C@H](CO)[C@@H](O)[C@H]2O)n1 [RIBAVIRIN]		> 100	> 100	> 250	29	> 250	> 250	> 250	> 250	> 250	7	6.7	5.6
